Bioassay records as filed in PubChem BioAssay.
This is a sample that favours compounds with a hit; in the whole collection about 5.1% have one here.
STAT1 act: activators of IFN-gamma induced STAT1 signaling; AID 932; activation (% of control), % at 5.5 µM; hit rate 2.6% among 200,000; NIH 3T3 STAT1-luciferase reporter, luminescence; 100% = IFN-gamma alone, no compound;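 active = activation above the screen-wide mean activation plus 3 SD, cut at about 130% in these data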
NF-kB expr up: raises NF-kB expression in human neuronal cells | NF-kB reporter expression; hits give high values | fold change at 12.5 µM | hit rate 1.6% among 190,000; in the data active = fold change above about 3.3
STAT3 act: increases IL-6 driven STAT3 reporter signal; U3A cells, IL-6 STAT3-luciferase reporter, luminescence; 100% = signal with IL-6 EC80 alone; activation (% of control), % at 5.6 µM; hit rate 0.91% among 190,000; AID 871;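 active = activation above the screen-wide mean of compound activation plus 3 SD, cut at about 130% in these data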
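Test system: STAT3-luciferase reporter U3A cells; Detection: reporter luminescence signal; Times: 1 h compound pre-exposure, 6 h IL-6 stimulation, 37 °C; Benchmarks: IL-6-only high control; Also added: IL-6 stimulus at 33 ng/mL final.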
STAT3 inh: STAT3 signaling inhibition; U3A cells, IL-6 STAT3-luciferase reporter, luminescence; host cell line lacks STAT1; inhibition, % at 5.5 µM; hit rate 0.89% among 190,000;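 active = inhibition above the mean inhibition across all screened compounds plus 3 SD, cut at about 44% in these data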
APP 5'UTR act: APP 5'UTR luciferase reporter activation. SH-SY5Y APP 5'UTR luciferase reporter, luminescence; zero percent = DMSO vehicle wells. activation, % at 2 µM. hit rate 1% among 190,000. AID 1276;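 active = activation above a set limit, based on mean plus 3 SD of controls, cut at about 140% in these data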
STAT1 inh: STAT1 signaling inhibition | NIH 3T3 STAT1-luciferase reporter, IFN-gamma, luminescence | inhibition, % at 5.5 µM | hit rate 0.35% among 200,000 | AID 920;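 active = inhibition above a set limit, the mean inhibition across all tested compounds plus 3 SD, cut at about 34% in these data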
STAT1 activ conf: confirmation of STAT1 signaling activators | shares compounds with STAT1 act | NIH 3T3 STAT1-luciferase reporter, IFN-gamma potentiation, luminescence; 100% = IFN-gamma EC80 alone, no compound | activation (% of control), % at 5.7 µM | hit rate 97% among 1,200 | AID 1262;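 active = activation above a set limit carried over from the earlier primary STAT1 screen, cut at about 140% in these data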
NFkB act STAT1ct: activates NF-kappaB, counter-screen to STAT1 activators. AID 1306. shares compounds with STAT1 act. HEK293T NF-kB luciferase reporter, TNF-alpha stimulated, luminescence; 100% = TNF-alpha with vehicle only. activation (% of control), % at 5.7 µM. hit rate 43% among 1,200;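 active = activation above the mean of solvent-only control wells plus 3 SD, set per campaign, cut at about 130% in these data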;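 also: TNF-alpha given at a submaximal dose yielding about 80% of full reporter signal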
STAT3 act STAT1c: human STAT3 activation in STAT1 activator counter-screen | shares compounds with STAT1 act | U3A cells STAT3-luciferase reporter, IL-6, luminescence; cells lack STAT1; 100 = IL-6 alone, no compound effect | activation (% of control), % at 5.7 µM | hit rate 46% among 1,200;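 active = activation above the solvent-only control well mean plus 3 SD, set per plate batch, cut at about 110% in these data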;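 also: higher means more STAT3 reporter activation so hits are non-selective activators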
Each line names hits and unclear results; the compound was inactive in the other large screens (follow-up assays come after a bar, where shown).

CSCC(=O)Nc1nc(-c2ccc3c(c2)OCCO3)cs1	STAT1 act 158, NF-kB expr up 4.8, APP 5'UTR act 153 | STAT1 activ conf 189 | NFkB act STAT1ct 139 | STAT3 act STAT1c 114
O=C(CSc1ccccc1)Nc1nccs1	none
Nc1c2c(=O)oc(-c3ccccc3)cc2nn1-c1ccccc1	STAT1 act 177, NF-kB expr up 3.3, APP 5'UTR act 150 | STAT1 activ conf 203 | NFkB act STAT1ct inactive | STAT3 act STAT1c inactive
Cc1c(C(=O)NCC2CCCO2)oc2ccc3c(c12)C(=O)CC(C)(C)O3 (stereo not given)	STAT1 act 155.2, NF-kB expr up 3.44, APP 5'UTR act 156.5 | STAT1 activ conf 209.4 | NFkB act STAT1ct inactive | STAT3 act STAT1c 126.5
COc1cccc(CN2CCNC(=O)C2CC(=O)N2CCCCO2)c1OC (stereo not given)	none
Cc1ccc2nc(NC(=O)c3ccc(OCC4CCCO4)cc3)sc2c1 (stereo not given)	STAT1 act 158.4 | STAT1 activ conf 147.5 | NFkB act STAT1ct inactive | STAT3 act STAT1c inactive
O=C(NCc1ccco1)c1cc2ccc(O)cc2oc1=O	none
COc1cc(C2C(C#N)=C(N)Oc3cc(O)ccc32)cc2c1OCO2 (stereo not given)	none
COc1cccc2cc(-c3cn4ccc(C)cc4n3)c(=O)oc12	STAT1 act 169 (no result: NF-kB expr up) | STAT1 activ conf 218 | NFkB act STAT1ct 134 | STAT3 act STAT1c inactive
CCCCNC(=O)Nc1nc2ccccc2s1	STAT1 act 151.5, APP 5'UTR act 148.2 | STAT1 activ conf 186.0 | NFkB act STAT1ct inactive | STAT3 act STAT1c 115.7
Cc1ccc(/C=N/Nc2nc3ccccc3s2)o1	STAT1 act 154, NF-kB expr up 6.4, APP 5'UTR act 167 | STAT1 activ conf 264 | NFkB act STAT1ct inactive | STAT3 act STAT1c 129
COc1ccccc1-c1nc2ccccc2nc1-c1ccccc1OC	none (no result: APP 5'UTR act)
COc1ccc(C(=O)Nc2ccc3c(c2)nc(CN2CCCC2)n3C)cc1	none
Cc1cccc(N2CC(=O)N(c3cccc(C)c3)CC2=O)c1	none
CCC(=O)Nc1cccc(NC(=S)NC(=O)c2ccccc2C)c1	none
CN1CCN(CC(=O)N2c3ccccc3C(C)(c3ccc(Cl)cc3)CC2(C)C)CC1 (stereo not given)	none
Clc1ccc(Nc2nc(C3CC3)cs2)cc1	STAT1 act 154, NF-kB expr up 5.1, APP 5'UTR act 180 | STAT1 activ conf 188 | NFkB act STAT1ct 142 | STAT3 act STAT1c inactive
CCN(C(C)=O)c1ccc(Oc2nc(OC)cc(OC)n2)cc1	none
Cc1ccc(NC(=O)Nc2cnc3ccccc3c2)cc1	STAT1 act 181.0, APP 5'UTR act 198.2 | STAT1 activ conf 192.6 | NFkB act STAT1ct inactive | STAT3 act STAT1c 111.4
Cc1nnn(C23CC4CC(CC(CC(=O)Nc5ccc(C)c(C)c5)(C4)C2)C3)n1	none
Cc1cc(NC(=O)c2ccc(N3CCCC3)c([N+](=O)[O-])c2)no1	none
Cc1noc(C)c1CSc1nc2ccccc2c(=O)n1-c1ccc(Cl)cc1	none
c1ccc(CSc2nnc(-c3ccncc3)o2)cc1	none
COC(=O)c1ccc(Oc2nc(C(N)=O)cc(-c3ccccc3)n2)cc1	none
O=C(Nc1ccc2c(c1)Cc1ccccc1-2)c1ccco1	STAT1 act 174, NF-kB expr up 4, APP 5'UTR act 179 | STAT1 activ conf 211 | NFkB act STAT1ct 139 | STAT3 act STAT1c inactive
CC1CC1C(=O)Nc1ccc(-c2ccccc2)cc1 (stereo not given)	STAT1 act 155.2, NF-kB expr up 3.3 | STAT1 activ conf 162.3 | NFkB act STAT1ct inactive | STAT3 act STAT1c inactive
COc1ccc(Cn2c(/C=C/c3ccccc3)nc3ccccc32)cc1	STAT1 act 157, NF-kB expr up 6.1 (no result: APP 5'UTR act) | STAT1 activ conf 196 | NFkB act STAT1ct 150 | STAT3 act STAT1c 130
